Drawing on the RNAGym collection of RNA variant scans (doi:10.1126/science.aae0568), this text covers yeast fitness for 38 variants.

The labels stand for the following.
B1: tRNA (parent)
chain: GUUCCGUUGGCGUAAUGGUAACGCGUCUCCCUCCUAAGGAGAAGACUGCGGGUUCGAGUCCCGUACGGAACG

Fewer inactive variants are shown than the library holds. Some results are limits rather than exact numbers.

Variants of B1 are the subject of this data set. Put plainly: yeast fitness relative to wild type (ratio to wild type); higher = fitter; tRNA-Arg(CCU), competitive growth, 37 C, YPD. In short, it runs like this:
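For this measurement, the tRNA-Arg(CCU) gene was varied by chemical synthesis at a 3% per-site mutation rate across 69 sites, and each variant was placed at the native genomic locus in Saccharomyces cerevisiae. The pooled strains went through a 24-hour competition in YPD at 37°C in six parallel replicates, with amplicons from start and end populations read by 100-nucleotide paired-end sequencing. Darwinian fitness relative to wild type followed from the change in each genotype's frequency. Genotypes needed ≥ 100 starting reads, and estimates < 0.5 were set to 0.5.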
As for GAUCCGUUGGCGUAAUGGUAGCGCGUCUCCCUCCUAAGGAGAACACUGCGGGUUCGAGGCCCGUACGGAACG [U2A A21G G44C U59G], the yeast fitness was no more than 0.5.
For GAUCCGUUGGCGUAGUGGUAACGCGUCUCCCUCCUAAGGAGAAGACUGCGGGUUCGAGUCCCGUACGGAACG [U2A A15G] the value was 0.981.
The same measure for GAUCCGUUGGCGUAGUGGUAACGUGUCUCCCUCCUAAGGAGAAGACUGCGGGUCCGAGUCCCGUACGGAACG [U2A A15G C24U U54C]: 0.726; for GAUCCGUUGGCGUCAUGGUAACGCGUCUCCCUCCUGAGGAGAAGACUGCGGGUUCGAGUCCCGUAUGGAACG [U2A A14C A36G C66U]: 0.639; for GAUCCGUUGGCGUAAUGGUUACGCGUCUCCCUCAUAAGGAGAAGACUGCGGGUUCGAGUCUCGUACGGAACG [U2A A20U C34A C61U]: no more than 0.5.
For GAUCCGUUGGCGUACUGGUAACGCGUCUCCCUCCUAAGGAGAAGACUGCGGGUUCGACUCCCGUACGGUACG [U2A A15C G58C A69U] the value was no more than 0.5.
Take GAUCCGUUGGCGUGAUGGUAACGCGUCUCCCUCCUAAGGAGAAGACUGCGGGUUCGAGUCCCGUACGGAACG [U2A A14G]: the yeast fitness worked out at 0.891.
The same measure for GAUCCGUUGGCGUAAUGGUGACGCGUCUUCCUACUAAGGAGAAGACUGCGGGUUAGAGUGCCGUACGGAACG [U2A A20G C29U C33A C55A C60G]: no more than 0.5; for GAUCCGUUGGCGUAAUGGUUACGCGUCUCCCUCCUAAGGAGAAGACUGCGGGUUCGAGUCCCGUACGGAACG [U2A A20U]: 0.732.
For GAUCCGUUGGCGUAGCGGUCUCGCGCCUCCCUCCUAAGGAGAAGACUGCGGGUUCGAGUCCCGUACGGAACG [U2A A15G U16C A20C A21U U26C] the value was 0.583; for GAUCCGUUGGCGUAAUGGUCACGCGUCUCCCUCCUAAGGAGAAGACUGCGGGUUCGAGUCCCGUAUGGAACG [U2A A20C C66U], 0.753.
For GAUCCGUUGGCGUAUUGGUAACGCGUCUCCCUCCUAAGGAGAAGACUGGGGGUUCGAGUCCCGUACGGAACG [U2A A15U C49G] the value was no more than 0.5.
Turning to GAUCCGUUGGCGUAAUGGUAACGCGUCUCCCUCCUAAGGAGAAGACUGCGGGUUCGAGUCCCGUACGGAACG [U2A], the yeast fitness is 0.988.
The same measure for GAUCCGUUGGCGUAAUGGUAGCGCGUCUUCCUCCUAAGGUGAAGACUGCGGGUUCGAGUCCCGUACGGAACG [U2A A21G C29U A40U]: 0.57; for GAUCCGUUGGCGUCAUGGUAACGCGUCUCUCUCGUAAGGAGAAGACUGCGGGUUCGACUCCCGUACGGAACG [U2A A14C C30U C34G G58C]: no more than 0.5.
The same measure for GAUCCGUUGGCGUUAUGGUAACGCGUCUCCCUCCUAAGGACAAGACUGCGGGUUCGAGUCCCGUACGGAACG [U2A A14U G41C]: no more than 0.5; for GAUCCGUUGGCGUAAUGGUAGCGCGUUUCCCUCCUAAGGAGAAGACUGCGGGUUCGAGUCCCGUACGGAACG [U2A A21G C27U]: 0.693.
For GAUCCGUUGGCGUAAUGGUCACGCGUCUCCCUACUAAGGAGAAGACUGCGGGUUUGAGUCCCGUACGGAACG [U2A A20C C33A C55U] the value was no more than 0.5; for GAUCCGUUGGCGUAUUGGUAACGCGUCUCCCUCCUAACAAGACGACUGCGGGUUCGAGUGCCGUCCGGAACG [U2A A15U G38C G39A A43C C60G A65C], no more than 0.5.
As to GAUCCGUUGGCGUAAUGGUACCGGGUCUCCCACCUAAGGAGCAGACUGCGGGUUCGAGUCCCGUUCGGAACG [U2A A21C C24G U32A A42C A65U], the yeast fitness is no more than 0.5.
For GAUCCGUUGGCGUAAUGGUGACGCGUCUCCCUCCUAAGGAGAAAACUGCGGGUUCGAGUCCCGUACGGAACG [U2A A20G G44A] the value was 0.531; for GAUCCGUUGGCGUAAUGGUCACGCGUCUCCCUCCUAAGGAGAAGACUGCGGGUUCGAGUCCUGUAGGGAACG [U2A A20C C62U C66G], no more than 0.5; for GAUCCGUUGGCGUAAUGGUCACGCGUCUCCCUCCUAGGGAGAAGACUGCGGAAUCGAGUCCCGUACGGAACG [U2A A20C A37G G52A U53A], no more than 0.5.
On to GAUCCGUUGGCGUAAUGGUAGCGCGUCUCCCUCCUAAGCAGAAGACUGCGGGUUCGAGUCCCGUACGGCACG [U2A A21G G39C A69C], for which the yeast fitness is no more than 0.5.
The same measure for GAUCCGUUGGCGUAAUGGUCACGCGUCUCCCUCCUAAGGAGAAGACUGCGGAUUCGAGUCCCGUACGGAACG [U2A A20C G52A]: 0.542.
For GAUCCGUUGGCGUAUAGGUAACGCGUCUCCCUCCUAAGGAGAAGACUGCGGGUUCGAGUUCGGUCCGGUACG [U2A A15U U16A C60U C62G A65C A69U] the value was no more than 0.5.
For GAUCCGUUGGCGUAAUGGUCACGCGUCUCCCUCCUAAGGAGAAGACUGCGGGUUCGAGUCCCGUACGAAACG [U2A A20C G68A] the value was 0.719.
Take GAUCCGUUGGCGUAAUGGUAGCGCGUCUCCCUCCUGAGGAGAACACUGCGGGUUCGAGGCCCGUACGGAACG [U2A A21G A36G G44C U59G]: the yeast fitness is no more than 0.5.
For GAUCCGUUGGCGUCAUGGUAACGCGUCUCUCUCGUAAGGAGAAGACUGCGGGUUCGAGUCCCAUACGGAACG [U2A A14C C30U C34G G63A] the value was 0.574.
Regarding GAUCCGUUGGCGUAAUGGUGACGCGUCUCCCUCCUAAGGAGAAGACUGCGGGUUCGACUCCCGUACGGAACG [U2A A20G G58C], the yeast fitness amounted to 0.973.
The same measure for GAUCCGUUGGCGUAAUGGUUACGCGUCUCCCUCCUAAGGCGAAGACUGCGGGUUCGAGUCCCGUACGGAACG [U2A A20U A40C]: 0.552; for GAUCCGUUGGCGUAAUGGUUACGCGUCUCCCUCCCAAGGAGAAGACUGCGGGUUCGAGUCCCGUACGGAACG [U2A A20U U35C]: no more than 0.5.
For the variant GAUCCGUUGGCGUUAUGGUCACGCGUCUCCCUCCAAACGAGAAGACUGCGGGUUCGAGUCCCGUACGGUACG [U2A A14U A20C U35A G38C A69U], the yeast fitness was no more than 0.5.
For GAUCCGUUGGCGUAAUGGUAUCGCGUUCCCCUCCUAAGGAGAAGACUGCGGGUUCGAGUCCGGUACGGAACG [U2A A21U C27U U28C C62G] the value was no more than 0.5; for GAUCCGUUGGCGUAAUGGUAGCGAGUCUCCCUCCUAAGGAGAAGACUGCGGGUUCGAGUCCCGUACGGAACG [U2A A21G C24A], no more than 0.5; for GAUCCGUUGGCGUCAUGGUGACGCGUCUCCCUCCUGAGGAGAAGACUGCGGGUCUGAGUCCCGUACGCAACG [U2A A14C A20G A36G U54C C55U G68C], 0.544.
As for GAUCCGUUGGCGUAAUGGUAUCGCGUCUUCCUCCUAAGGUGAAGACUGCGGGAUCGAGUACCGUGCGGAACG [U2A A21U C29U A40U U53A C60A A65G], the yeast fitness is no more than 0.5.
For GAUCCGUUGGCGUAAUGGUAGCGCGUCUCCCUCCUAAGGAGAAGAGUGCGGGUCCGAGUCCCGUACGGAACG [U2A A21G C46G U54C] the value was no more than 0.5.
